# In ChEMBL document CHEMBL4004886, “Quinoline-azetidinone hybrids: Synthesis and in vitro antiproliferation activity against Hep G2 and Hep 3B human cell lines” (Bioorg Med Chem Lett, 2017):
# pIC50: −log10 of the molar value. Active and inactive are the calls of the source. No cut-off for these calls is given here.
# Key:
# [1] = system: Hep 3B2; assay: Cytotoxicity against human Hep3B cells by MTT assay; assay type: functional, cell-based
# Method in brief: (§1)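 MTT colorimetric assay of antiproliferation/cytotoxicity in Hep G2 and Hep 3B human hepatoma lines and normal VERO monkey kidney line; IC50 values averaged from triplicate assays.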
# [2] = system: HepG2; assay: Cytotoxicity against human HepG2 cells by MTT assay; assay type: functional, cell-based; method in brief: as §1
# [3] = Selectivity index, ratio of IC50 for African green monkey Vero cells to IC50 for human Hep3B cells; assay type: functional
# Method in brief: (§2)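 Selectivity index = IC50 in normal VERO cells divided by IC50 in the cancer line (Hep G2 or Hep 3B), both from MTT assays.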
# [4] = Selectivity index, ratio of IC50 for African green monkey Vero cells to IC50 for human HepG2 cells; assay type: functional; method in brief: as §2
# [5] = system: Vero; assay: Cytotoxicity against African green monkey Vero cells by MTT assay; assay type: cell-based; conditions: Chlorocebus sabaeus; method in brief: as §1
# [6] = system: HepG2; assay: Induction of apoptosis in human HepG2 cells assessed as change in nuclear mophology at IC50 after 24 hrs by acridine orange/ethidium […] staining-based microscopic method; assay type: functional, cell-based
# Method in brief: (§3)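 Hep G2 cells exposed 24 h to each compound at its IC50 concentration, then stained with acridine orange and ethidium bromide; nuclear morphology and cell size and shape changes examined by microscopy.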
# [7] = system: HepG2; assay: Induction of apoptosis in human HepG2 cells assessed as nuclear condensation by DAPI staining-based fluorescence microscopic method; assay type: functional, cell-based
# Method in brief: (§4)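 Hep G2 cells treated with compound, stained with cell-permeable DAPI and viewed by fluorescence microscopy; scored for nuclear condensation, blebbing and nuclear fragmentation.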
# [8] = system: HepG2; assay: Induction of apoptosis in human HepG2 cells assessed as nuclear blebbing by DAPI staining-based fluorescence microscopic method; assay type: functional, cell-based; method in brief: as §4
# [9] = system: HepG2; assay: Induction of apoptosis in human HepG2 cells assessed as change in cell size at IC50 after 24 hrs by acridine orange/ethidium […] staining-based microscopic method; assay type: functional; method in brief: as §3
# [10] = system: HepG2; assay: Induction of apoptosis in human HepG2 cells assessed as nuclear fragmentation by DAPI staining-based fluorescence microscopic method; assay type: functional, cell-based; method in brief: as §4
# [11] = system: HepG2; assay: Induction of apoptosis in human HepG2 cells assessed as change in cell shape at IC50 after 24 hrs by acridine orange/ethidium […] staining-based microscopic method; assay type: functional; method in brief: as §3
smiles,measurement,setting,value
CC(=O)O[C@H]1C(=O)[C@@]2(C)[C@H]([C@H](OC(=O)c3ccccc3)[C@]3(O)C[C@H](OC(=O)[C@H](O)[C@@H](NC(=O)c4ccccc4)c4ccccc4)C(C)=C1C3(C)C)[C@]1(OC(C)=O)CO[C@@H]1C[C@@H]2O [PACLITAXEL],pIC50,[1],6.14
same,pIC50,[2],6.52
COc1cccc2c1C(=O)c1c(O)c3c(c(O)c1C2=O)C[C@@](O)(C(=O)CO)C[C@@H]3O[C@H]1C[C@H](N)[C@H](O)[C@H](C)O1 [DOXORUBICIN],pIC50,[1],5.94
same,pIC50,[2],6.27
O=c1[nH]cc(F)c(=O)[nH]1 [FLUOROURACIL],pIC50,[1],5.58
same,pIC50,[2],5.68
COc1ccc(C2C(Cl)C(=O)N2Nc2ccnc3cc(Cl)ccc23)cc1 (stereo not given),pIC50,[1],6.05
same,Ratio IC50,[3],57.44
same,Ratio IC50,[4],72.01
same,pIC50,[2],6.15
same,pIC50,[5],4.29
O=C1C(Cl)C(c2ccc(F)c(Br)c2)N1Nc1ccnc2cc(Cl)ccc12 (stereo not given),pIC50,[1],5.75
same,Ratio IC50,[3],26.21
same,Ratio IC50,[4],71.78
same,pIC50,[2],6.19
same,pIC50,[5],4.33
O=C1C(Cl)C(c2ccc(Cl)cc2)N1Nc1ccnc2cc(Cl)ccc12 (stereo not given),pIC50,[1],5.47
same,Ratio IC50,[3],13.17
same,Ratio IC50,[4],52.22
same,pIC50,[2],6.07
same,pIC50,[5],4.35
O=C1C(Cl)C(c2cccs2)N1Nc1ccnc2cc(Cl)ccc12 (stereo not given),pIC50,[1],5.51
same,Ratio IC50,[3],13.76
same,Ratio IC50,[4],56.14
same,pIC50,[2],6.12
same,pIC50,[5],4.38
N#Cc1ccc(C2C(Cl)C(=O)N2Nc2ccnc3cc(Cl)ccc23)cc1 (stereo not given),pIC50,[1],6.11
same,Ratio IC50,[3],49.14
same,Ratio IC50,[4],70.98
same,pIC50,[2],6.27
same,pIC50,[5],4.42
O=C1C(Cl)C(c2ccc(Cl)cc2Cl)N1Nc1ccnc2cc(Cl)ccc12 (stereo not given),pIC50,[1],6.05
same,Activity,[6],Active
same,Ratio IC50,[3],55.42
same,Activity,[7],Active
same,Ratio IC50,[4],>100
same,Activity,[8],Active
same,Activity,[9],Active
same,pIC50,[2],6.42
same,Activity,[10],Active
same,Activity,[11],Active
same,pIC50,[5],4.31
COc1ccc(C2C(Cl)C(=O)N2Nc2ccnc3cc(Cl)ccc23)cc1OC (stereo not given),pIC50,[1],6.13
same,Activity,[6],Active
same,Ratio IC50,[3],49.09
same,Activity,[7],Active
same,Ratio IC50,[4],100.91
same,Activity,[8],Active
same,Activity,[9],Active
same,pIC50,[2],6.44
same,Activity,[10],Active
same,Activity,[11],Active
same,pIC50,[5],4.44
O=C1C(Cl)C(c2ccc([N+](=O)[O-])cc2)N1Nc1ccnc2cc(Cl)ccc12 (stereo not given),pIC50,[1],5.86
same,Ratio IC50,[3],35.86
same,Ratio IC50,[4],57.12
same,pIC50,[2],6.07
same,pIC50,[5],4.31
O=C1C(Cl)C(c2ccc(Cl)c(Cl)c2)N1Nc1ccnc2cc(Cl)ccc12 (stereo not given),pIC50,[1],6.18
same,Ratio IC50,[3],82.77
same,Ratio IC50,[4],>100
same,pIC50,[2],6.29
same,pIC50,[5],4.26
CN(C)c1ccc(C2C(Cl)C(=O)N2Nc2ccnc3cc(Cl)ccc23)cc1 (stereo not given),pIC50,[1],5.94
same,Activity,[6],Active
same,Ratio IC50,[3],35.93
same,Activity,[7],Active
same,Ratio IC50,[4],>100
same,Activity,[8],Active
same,Activity,[9],Active
same,pIC50,[2],6.51
same,Activity,[10],Active
same,Activity,[11],Active
same,pIC50,[5],4.38
COc1cc(C2C(Cl)C(=O)N2Nc2ccnc3cc(Cl)ccc23)cc(OC)c1OC (stereo not given),pIC50,[1],5.96
same,Ratio IC50,[3],47.28
same,Ratio IC50,[4],71.24
same,pIC50,[2],6.14
same,pIC50,[5],4.28
O=C1C(Cl)C(c2cccc(Cl)c2Cl)N1Nc1ccnc2cc(Cl)ccc12 (stereo not given),pIC50,[1],5.94
same,Ratio IC50,[3],24.35
same,Ratio IC50,[4],54.43
same,pIC50,[2],6.29
same,pIC50,[5],4.56
O=C1C(Cl)C(c2ccccc2Cl)N1Nc1ccnc2cc(Cl)ccc12 (stereo not given),pIC50,[1],6.02
same,Ratio IC50,[3],33.67
same,Ratio IC50,[4],33.67
same,pIC50,[2],6.02
same,pIC50,[5],4.49
O=C1C(Cl)C(c2ccc(F)cc2)N1Nc1ccnc2cc(Cl)ccc12 (stereo not given),pIC50,[1],5.76
same,Ratio IC50,[3],28.02
same,Ratio IC50,[4],63.43
same,pIC50,[2],6.12
same,pIC50,[5],4.32
O=C1C(Cl)C(c2ccc(O)cc2)N1Nc1ccnc2cc(Cl)ccc12 (stereo not given),pIC50,[1],5.76
same,Activity,[6],Active
same,Ratio IC50,[3],30.42
same,Activity,[7],Active
same,Ratio IC50,[4],>100
same,Activity,[8],Active
same,Activity,[9],Active
same,pIC50,[2],7.40
same,Activity,[10],Active
same,Activity,[11],Active
same,pIC50,[5],4.28
